GPR7 antag: blocks human GPR7 receptor signaling; AID 1861; P48145; inhibition, % at 4.4 µM; 290,000 compounds, 1.1% hits; GPR7-expressing cells, fluorescence antagonist assay; in the data active means inhibition above about 16%, passing the limit was not always enough;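 further: cells stimulated with the agonist NPW; 0% = agonist with vehicle and 100% = vehicle without agonist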
Target sequence (P48145 whole entry, looked up): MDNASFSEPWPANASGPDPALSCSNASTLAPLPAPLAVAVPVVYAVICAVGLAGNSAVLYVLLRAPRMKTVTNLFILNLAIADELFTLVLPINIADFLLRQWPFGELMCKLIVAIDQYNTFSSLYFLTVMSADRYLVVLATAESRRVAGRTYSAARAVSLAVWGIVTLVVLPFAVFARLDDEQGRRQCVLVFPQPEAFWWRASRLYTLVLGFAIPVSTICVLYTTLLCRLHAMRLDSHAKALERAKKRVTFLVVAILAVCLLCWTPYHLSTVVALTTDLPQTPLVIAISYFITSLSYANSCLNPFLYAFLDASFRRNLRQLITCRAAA
CHO parental Ca: counter-screen for OX1R antagonists: effect in parental CHO cells | parental CHO-K1, ATP-induced calcium, Fluo-8 fluorescence | inhibition, % at 5.6 µM | 330,000 compounds, 0.63% hits;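 active means inhibition above that plate's mean sample inhibition plus 3 SD, cut at about 26% in these data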;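 further: 0% = ATP-challenged DMSO wells and 100% = DMSO wells without ATP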
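Assay system – parental CHO cells · Reagent – ATP stimulus · Detection – intracellular calcium via Fluo-8 no-wash fluorescent dye · Evaluation – percent inhibition of ATP-evoked calcium rise, normalized to controls · Controls – ATP wells versus no-ATP DMSO wells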
OX1R antag-1: OX1R (human) antagonism; O43613; OX1R-expressing cells, FRET antagonist read-out; inhibition, % at 6.6 µM; 330,000 compounds, 1.8% hits; AID 485270; in the data active means inhibition mostly above about 38%, no sharp cut-off; inactive means mostly below about 40%;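 further: 0% = agonist challenge alone and 100% = reference antagonist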
GalR3 antagonist: human GalR3 antagonism; inhibition, % at 3 µM; O60755; HEK293 GalR3-CNG cAMP membrane potential fluorescence; galR3 body fused to GalR1 C-terminus; AID 651719; 360,000 compounds, 0.44% hits;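 active means inhibition above the screen-wide average plus 3 SD, cut at about 13% in these data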;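 further: forskolin and galanin both at EC90 stimulate the cells; cAMP rise reported by CNG channel membrane potential dye signal; 0% = forskolin plus galanin with DMSO and 100% = forskolin alone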
Target sequence (O60755 1-299 limits assumed): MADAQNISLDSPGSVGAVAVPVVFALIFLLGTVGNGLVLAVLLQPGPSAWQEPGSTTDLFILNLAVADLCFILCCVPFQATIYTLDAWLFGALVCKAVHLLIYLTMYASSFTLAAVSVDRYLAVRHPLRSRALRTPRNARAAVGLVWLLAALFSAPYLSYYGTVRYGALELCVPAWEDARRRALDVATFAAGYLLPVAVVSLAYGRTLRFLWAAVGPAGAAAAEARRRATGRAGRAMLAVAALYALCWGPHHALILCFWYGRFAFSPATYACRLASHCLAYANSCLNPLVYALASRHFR
OX1R antag-2: human HCRTR1 antagonism | O43613 | CHO/OX1R cells, Fluo-8 calcium fluorescence, orexin A | inhibition, % at 5 µM | 330,000 compounds, 0.43% hits | AID 434989;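 active means inhibition above its plate's threshold, mean inhibition of all tested compounds on the plate plus 3 SD, cut at about 37% in these data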;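 further: 0% = orexin A challenge wells and 100% = SB-334867-A antagonist wells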
An asterisk follows results filed as active; / = no result shown; ! = not confirmed by another sample. This is a sample that favours compounds with a hit; in the whole collection about 3.1% have one here.

SMILES	GPR7 antag	CHO parental Ca	OX1R antag-1	GalR3 antagonist	OX1R antag-2
COc1cc(C=C2C(=O)NC(=O)NC2=O)ccc1OCc1ccc([N+](=O)[O-])cc1	-1	/	/	-4	/
CC(C)OCCCNC(=O)c1c(N)n(CC2CCCO2)c2nc3ccccc3nc12 (centres undefined)	15*	-24	12	-3	-21
O=C1OCc2cc(N=Nc3c(O)[nH]c(=O)[nH]c3=O)ccc21	-6	-7	42*	0	-1
C[C@@H]1O[C@@H](O[C@H]2C[C@@H](O)[C@]3(CO)[C@H]4[C@H](O)C[C@]5(C)[C@@H](C6COC(=O)C6)CC[C@]5(O)[C@@H]4CC[C@]3(O)C2)[C@H](O)[C@H](O)[C@H]1O (some centres undefined)	-10	-1	9	22*	0
CN[C@@H]1C[C@@H](c2ccc(Cl)c(Cl)c2)c2ccccc21	47*	7	-2	/	-7
CC(C)NC1(c2ccccc2)CCCCC1	/	/	/	-4	/
COC(=O)C1=C(c2cccc(C#N)c2)C[C@@H]2CC[C@H]1N2C(=O)NC1Cc2ccccc2C1	/	-22	10	3	-28
CCOc1ccc(NC2=NCCCS2)cc1	-7	-8	15	-4	-14
Oc1ccc(Cl)c(Cl)c1Cl	/	-9	8	-1	1
Cc1ccc2c(c1N)C(=O)c1ccccc1C2=O	/	4	40*	-7	19
O=C(NN=Cc1ccc(N(CCCl)CCCl)cc1)c1cc(=O)[nH]c(=O)[nH]1	/	/	/	3	/
CN(C(=O)COC(=O)c1cn(C)c2ccccc12)C1CCCCC1	/	-12	38*	-8	22
O=C(CCC(=O)N1C[C@H]2C[C@@H](C1)c1cccc(=O)n1C2)NCc1ccc(F)cc1	/	-9	6	-2	-11
C[C@@H]1O[C@@H](O[C@@H]2C=C3CCC4C(CC[C@]5(C)[C@@H](c6ccc(=O)oc6)CC[C@]45O)[C@@]3(C)CC2)[C@H](O)[C@H](O)[C@H]1O (some centres undefined)	/	-7	10	16*	-14
COC(COC(N)=O)C1=C(N2CC2)C(=O)C(C)=C(N2CC2)C1=O (centres undefined)	/	/	/	-2	/
CCC1(OC(=O)CN)C(=O)OCc2c1cc1n(c2=O)Cc2cc3ccccc3nc2-1 (centres undefined)	-5	-13	56*	/	-8
Cc1cnc(NC(=O)CN2CCCCC2)s1	-4	-3	-3	-11	-11
Clc1ccc(COC(Cn2ccnc2)c2ccc(Cl)cc2Cl)c(Cl)c1 (centres undefined)	13	43*!	25*!	/	39*!
Cn1c(=O)[nH]c2nncnc2c1=O	/	-2	70*	-2	5
Clc1ccc(C[n+]2c(-c3ccccc3)cc(-c3ccccc3)cc2-c2ccccc2)cc1	/	63*	3	-9	63*
C[C@]12C[C@@H](O)[C@H](O)CC1=CCC1C2CC[C@@]2(C)C1CC[C@@H]2O (some centres undefined)	/	-7	2	-1	-4
CC(=O)O[C@@H]1CC[C@]2(C)C3CC[C@]4(C)C(=O)[C@H](O)CC4C3[C@@H](OC(C)=O)C[C@H]2C1 (some centres undefined)	/	0	16	-9	-34
O=C(c1c[nH]cc1-c1ccccc1)c1cccc2ccccc12	0	40*	25	0	41
C[C@@H]1O[C@@H](O[C@@H]2C=C3CC[C@@H]4C(CC[C@]5(C)[C@@H](c6ccc(=O)oc6)CC[C@]45O)[C@@]3(C)CC2)[C@H](O)[C@H](O)[C@H]1O (some centres undefined)	/	-4	12	33*	-13
CCC(=NCCc1c[nH]c2ccccc12)c1c(O)n(-c2ccc(C)cc2)c(=O)[nH]c1=O	-8	-9	7	-2	-22
SMILES	GPR7 antag	CHO parental Ca	OX1R antag-1	GalR3 antagonist	OX1R antag-2
O=C1NC(=O)N(c2cccc(Cl)c2)C(=O)/C1=C\c1ccc(Sc2nc3ccccc3[nH]2)o1	-4	39*	9	-2	62*
CC[C@@]1(O)C(=O)OCc2c1cc1n(c2=O)Cc2cc3c(NC(=O)CN)cccc3nc2-1	11	-6	38*	-10	11
O=C(NCCN1CCC2(CC1)C(=O)NCN2c1ccccc1)c1ccc(F)cc1F	/	/	/	-5	/
COC12C(COC(N)=O)C3=C(C(=O)C(C)=C(N)C3=O)N1CC1C2N1C (centres undefined)	-6	-6	57*	-5	4
CCC(=NCCOc1ccc(Cl)cc1)c1c(O)n(C)c(=O)n(C)c1=O	-2	50*	19	0	54*
O=C(O)COc1ccc(Cl)cc1Cl	/	-3	13	-5	-5
CC(=O)OC1CC(OC2C(O)CC(OC3C(O)CC(OC4CCC5(C)C(CCC6C5CCC5(C)C(C7=CC(=O)OC7)CCC65O)C4)OC3C)OC2C)OC(C)C1OC1OC(CO)C(O)C(O)C1O (centres undefined)	/	/	/	22*	/
c1ccc2c(c1)[IH]c1ccccc1-2	/	/	/	86*	/
COC(=O)C1=C(c2ccc(-c3ccccc3)c(F)c2)C[C@@H]2CC[C@H]1N2C(=O)NCc1cccc2ccccc12	/	-20	1	-8	-29
COC1=C(C)C(=O)C2=C(C1=O)C(CO)N1C(C#N)C3CC4C(C1C2N1CCOC41)N3C (centres undefined)	/	/	/	-4	/
NC(=O)c1cc(N2CC2)c([N+](=O)[O-])cc1[N+](=O)[O-]	/	1	74*	-1	5
COC1CC(OC2CCC3(C)C(CCC4C3CCC3(C)C(C5=CC(=O)OC5)C(OC(C)=O)CC43O)C2)OC(C)C1OC1OC(COC2OC(CO)C(O)C(O)C2O)C(O)C(O)C1O (centres undefined)	/	-3	7	/	-6
CCCNS(=O)(=O)c1ccc(OCC(=O)N2CCN(Cc3ccc4c(c3)OCO4)CC2)c(C)c1	/	1	23	4	-14
Cc1cc(O)c2c(c1)C(=O)C13C(=C2O)C(=O)[C@H]2[C@@H](O)[C@@H]1[C@H]1[C@H](O)[C@@H]3C(=O)C3=C(O)c4c(O)cc(C)cc4C(=O)C312 (some centres undefined)	/	3	17	/	2
Nc1nonc1C(=O)N/N=C/c1ccc([N+](=O)[O-])o1	-7	-2	75*	-5	-6
COc1cc(/C=C(/C)[N+](=O)[O-])ccc1OCc1ccccc1Cl	2	54*	29	/	37
O=C(CCCN1CCC2(CC1)C(=O)NCN2c1ccccc1)c1ccc(F)cc1	102*	99*	10	-9	106*
Oc1cc(Cl)ccc1Oc1ccc(Cl)cc1Cl	/	67*	45*	-6	25
CCC1(C2=NCCN2)Cc2ccccc2O1 (centres undefined)	/	-13	8	0	-7
CC(NCc1ccc(Cl)c(Cl)c1)C(O)c1ccccc1 (centres undefined)	-1	-18	7	-6	-5

From PubChem BioAssay
